Test results: ChEMBL document CHEMBL3232875, “Prenylated benzoylphloroglucinols and xanthones from the leaves of Garcinia oblongifolia with antienteroviral activity” (J Nat Prod, 2014); call rule not given here

Key:
[1] = Selectivity index, ratio of CC50 for African green monkey Vero cells to IC50 for Enterovirus 71 BrCr; type: functional
Outline: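 SI computed as CC50 (Vero, 4-day MTT) divided by IC50 (EV71 BrCr CPE inhibition, 100 × TCID50, 4-day MTT) for each compound.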

[2] = Antiviral activity against Enterovirus 71 BrCr infected in African green monkey Vero cells assessed as inhibition of virus-induced cytopathic effect after 4 days by MTT assay; type: functional, cell-based, Human enterovirus 71 (strain BRCR)
Outline: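 EV71 strain BrCr grown in Vero cells kept in DMEM with 2% FBS; titer by TCID50 end-point dilution. Vero cells inoculated with 100 × TCID50 virus plus serially diluted compounds (DMSO stocks); ribavirin positive control. After four days, morphology checked by light microscopy and viability by MTT to give CPE inhibition rate; IC50 by Forecast function. Mean ± SD, three independent assays, quadruplicate per concentration.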

[3] = Cytotoxicity against African green monkey Vero cells after 4 days by MTT assay; type: cell-based; settings: chlorocebus sabaeus
Outline: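 Vero cells treated or untreated with serially diluted compounds (100 mM DMSO stocks) for four days, viability read by MTT; CC50 calculated by Forecast function. Mean ± SD of three independent assays, each concentration in quadruplicate.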

[4] = Enterovirus A, Vero, 96 h, read-out: IC50

SMILES	IC50 ([2]; vero)	further results
CC(=O)C[C@H]1[C@@H]2C[C@]3(CC=C(C)C)C(=O)[C@@]1(C(=O)c1ccccc1)C(=O)[C@@](CC=C(C)C)(C3=O)C2(C)C	–	Ratio CC50/IC50 [1]: 1.5; IC50 [2, 4]: 31.1 µM; CC50 at 96 h [3]: 47 µM
CC(=O)C[C@@H]1[C@@H]2C[C@]3(CC=C(C)C)C(=O)[C@@]1(C(=O)c1ccc(O)c(O)c1)C(=O)[C@@](CC=C(C)C)(C3=O)C2(C)C	Not Active	–
CC(C)=CCC/C(C)=C/C[C@@H]1C[C@@]2(CC=C(C)C)C(=O)[C@H](C(=O)C(C(=O)c3ccccc3)=C2O)C1(C)C	Not Active	–
CC(C)=CCC/C(C)=C/C[C@@H]1C[C@@]2(CC=C(C)C)C(=O)C(OC(=O)c3ccccc3)=C(O)[C@H](C2=O)C1(C)C	–	Ratio CC50/IC50 [1]: 2.4; IC50 [2, 4]: 16.1 µM; CC50 at 96 h [3]: 37.8 µM
C=C(C)C(=O)CC/C(C)=C/C[C@@H]1C[C@@]2(CC=C(C)C)C(=O)[C@H](C(=O)C(C(=O)c3ccccc3)=C2O)C1(C)C	Not Active	–
C=C(CCC=C(C)C)C(=O)C[C@H]1C[C@@]2(CC=C(C)C)C(=O)[C@H](C(=O)C(C(=O)c3ccccc3)=C2O)C1(C)C	Not Active	–
CC(C)=CC[C@@]12C[C@@H](C)C(C)(C)[C@@H](C(=O)C(C(=O)c3ccccc3)=C1O)C2=O	Not Active	–
C=C(C)[C@@H](O)CC/C(C)=C/C[C@@H]1C[C@@]2(CC=C(C)C)C(=O)[C@H](C(=O)C(C(=O)c3ccccc3)=C2O)C1(C)C	Not Active	–
CC(C)=CCC/C(C)=C/C[C@H]1C[C@@]23C[C@@H](C(C)(C)O)OC2=C(C(=O)c2ccccc2)C(=O)[C@H](C3=O)C1(C)C	Not Active	–
CC(C)=CCC/C(C)=C/C[C@H]1C[C@@]23C[C@H](O)C(C)(C)OC2=C(C(=O)c2ccccc2)C(=O)[C@H](C3=O)C1(C)C	Not Active	–
C=C(C)[C@H](O)CC/C(C)=C/C[C@H]1C[C@@]2(CC=C(C)C)C(=O)[C@](CC=C(C)C)(C(=O)C(C(=O)c3ccc(O)c(O)c3)=C2O)C1(C)C	Not Active	–
CC(C)=CCC/C(C)=C/C[C@H]1C[C@@]2(CC=C(C)C)C(=O)[C@](CC=C(C)C)(C(=O)C(C(=O)c3cccc(O)c3)=C2O)C1(C)C	Not Active	–
COc1cc(O)c2c(=O)c3c(O)cc(O)c(OC)c3oc2c1	Not Active	–
COc1cc(O)c2c(=O)c3cc(CC=C(C)C)c(O)c(O)c3oc2c1C/C=C(\C)CCC=C(C)C	Not Active	–
COc1c(CC=C(C)C)c(O)c2c(=O)c3ccc(O)c(O)c3oc2c1CC=C(C)C [DULXANTHONE B]	Not Active	–
CC(C)=CCC/C(C)=C/C[C@@H]1C[C@]2(CC=C(C)C)C(=O)[C@@](CC=C(C)C)(C(=O)C(C(=O)c3ccc(O)c(O)c3)=C2O)[C@@]1(C)CCC=C(C)C [OBLONGIFOLIN C]	Not Active	–
NC(=O)c1ncn([C@@H]2O[C@H](CO)[C@@H](O)[C@H]2O)n1 [RIBAVIRIN]	–	Ratio CC50/IC50 [1]: >4; IC50 [2, 4]: 253 µM; CC50 at 96 h [3]: > 1000 µM
